CRFBP-R2 block – blocks CRF-induced signaling of the CRF-BP/CRF-R2 complex; HEK293 CRF-R2/CRF-BP, CRF-induced calcium fluorescence; inhibition, % at 11.8 µM; hit rate 0.59% among 350,000; AID 588475;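 active = inhibition of the ligand-induced calcium signal above about 50% at the single tested concentration, limit read from the data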
Cardio protect – protects H9c2 cardiomyocytes from peroxide injury. H2O2 injury protection, ATPLite, 2 h. AID 588492. hit rate 0.63% among 360,000. protection from H2O2 cell death, % at 20 µM;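 active = compounds giving at least 50% protection of heart cells from peroxide-induced death in the single-dose screen, raw or plate-pattern-corrected value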
UCH37 inh – blocks the human deubiquitinase UCH37. purified proteasome/UCH37, Ub-AMC cleavage fluorescence. inhibition, % (concentration not given with the values). hit rate 0.33% among 330,000. AID 588478;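 active = mean inhibition over replicate wells above about 20%, limit read from the data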
Target sequence (Q9Y5K5 whole entry, looked up): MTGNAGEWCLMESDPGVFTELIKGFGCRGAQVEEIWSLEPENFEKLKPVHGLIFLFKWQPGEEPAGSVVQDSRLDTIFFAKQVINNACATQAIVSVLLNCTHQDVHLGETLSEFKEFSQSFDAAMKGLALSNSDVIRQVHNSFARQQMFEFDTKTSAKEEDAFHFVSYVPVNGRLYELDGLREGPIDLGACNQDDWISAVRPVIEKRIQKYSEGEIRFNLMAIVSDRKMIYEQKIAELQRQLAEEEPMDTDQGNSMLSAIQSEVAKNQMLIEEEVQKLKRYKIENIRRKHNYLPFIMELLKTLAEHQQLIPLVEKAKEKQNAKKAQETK
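Test system – human UCH37 enzyme supplied as purified proteasome complex · Incubation – 30 min preincubation with enzyme, 25 min cleavage at room temperature · Detection – AMC fluorescence from Ub-AMC cleavage, excitation 355 nm, emission 460 nm · Benchmarks – no-proteasome wells (full inhibition) and compound-free wells (no inhibition)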
CRFR2-BP ag – CRF-BP/CRF-R2 complex agonism; HEK293 CRF-R2/CRF-BP, calcium dye fluorescence (FLIPR); percent of saturating CRF peptide response; activation, % at 13.2 µM; hit rate 0.46% among 350,000; AID 588473;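 active = activation of at least 50%, plus an integration ratio under a set limit after plate pattern correction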
MIN6 prolif-1 – inducers of beta-cell replication in MIN6 cells. MIN6 cells proliferation, ATPlite luminescence, 48 h; cells starved in 0.2% serum; 100% = growth in 10% serum. proliferation, % at 10 µM. hit rate 0.29% among 330,000;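 active = compounds whose signal lies at least 3.5 SD above the mean of all wells on their plate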
iPSC survival up – enhancers of human iPSC single-cell survival; hiPSC single-cell survival, ATPlite luminescence; 100% = ROCK inhibitor wells, 0% = DMSO; hit rate 0.044% among 360,000; survival enhancement, % at 20 µM; AID 602274; in the data active = survival enhancement above about 18%;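 note: cells exposed to compounds for 16 hours before the ATP read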
MIN6 prolif-2 – MIN6 beta-cell replication induction, confirmed | proliferation increase, % at 50 µM | AID 463095 | 920 tested, under 10 active | shares compounds with MIN6 prolif-1 | MIN6 beta-cell proliferation, ATPlite luminescence, 48 h; cells kept in 0.2% serum; scaled between 0.2% and 10% serum;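 active = proliferation increase above 40% at any of the four tested concentrations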
UCH37 confirm – reconfirmed inhibitor of human deubiquitinase UCH37 | Proteasome-bound UCH37, Ub-AMC cleavage fluorescence | AID 624100 | shares compounds with UCH37 inh | inhibition, % at 20 µM | hit rate 27% among 480;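 active = average inhibition over replicates above about 50%, so the earlier screening hit is confirmed, limit read from the data; inactive = the rest, counted as false positives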;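 note: based on cleavage rate fitted by regression over a 30 min kinetic read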
Numbers stand for hits; – = inactive; · = no result shown. In the library only some 2.1% were active in any assay of this set; here they are far more common.

SMILES	CRFBP-R2 block	Cardio protect	UCH37 inh	CRFR2-BP ag	MIN6 prolif-1	iPSC survival up	UCH37 confirm	others
CCN1/C(=C/C=C/c2oc3ccc(-c4ccccc4)cc3[n+]2CC)Oc2ccc(-c3ccccc3)cc21	–	–	35	227	–	–	76
O=c1cc(-c2ccc(O)cc2)oc2c(O)c(O)c(O)c(O)c12	–	–	69	–	–	–	–
COc1ccc(NC(=O)CS(=O)CC(=O)Nc2ccc(NC(C)=O)cc2)cc1 (stereo not drawn)	–	–	–	–	–	–	·
Cc1ccc(C)c(OCC(O)CN2CCN(CCN3C(=O)c4cccc5cccc(c45)C3=O)CC2)c1 (stereo not drawn)	–	–	–	–	–	–	·
COCC(=O)NN=Cc1c(C)[nH]n(-c2ccccc2)c1=O	·	·	–	·	·	·	·
COc1ccc(C=NNC(=O)CN(C)C(=O)OCc2ccccc2)cc1OC	·	·	–	·	·	·	·
O=C1OC(c2ccc3ccccc3c2O)(c2ccc3ccccc3c2O)c2ccccc21	–	–	26	–	·	–	–
O=C1C(Nc2ccccc2)=CC(=NS(=O)(=O)c2cccs2)c2ccccc21	·	·	78	·	·	·	–
COC(=O)/C(N=Nc1cccc(C(F)(F)F)c1)=C(\C)O	–	–	43	–	–	–	–
Cn1cnc([N+](=O)[O-])c1Nc1ccc(O)cc1	–	–	52	–	–	–	–
COc1ccccc1-c1coc2cc(O)cc(O)c2c1=O	–	–	48	–	–	–	–
CCOc1ccccc1NC(=O)CSc1c(C)n[nH]c1C	–	–	36	–	–	–	–
CC(C)(C)OC(=O)NCCC(=O)NN=Cc1ccc2ncccc2c1	·	·	–	·	·	·	·
COc1cc([N+](=O)[O-])ccc1-c1ccc(/C=C2\C(=O)ON=C2c2ccccc2)o1	–	–	34	–	·	–	–
C[C@H]1COC2=C1C(=O)C(=O)c1c2ccc2c1CCCC2(C)C	–	–	41	–	·	–	75
CCOC(=O)C1(C)CCN1C(=O)c1ccco1 (stereo not drawn)	·	–	·	·	·	–	·
COc1cccc(C=NNC(=O)CON=C(C)c2cccs2)c1OC	·	·	–	·	·	·	·
COc1ccc(C(CC2OC(=O)c3ccccc32)=NNC(N)=O)cc1 (stereo not drawn)	·	·	–	·	·	·	·
Cc1[nH]n(-c2ccccc2)c(=O)c1C(C[N+](=O)[O-])c1ccc(Cl)cc1 (stereo not drawn)	–	–	41	–	–	–	–
Clc1ccc(CONC=Nc2ncnc3sccc23)c(Cl)c1	·	·	–	·	·	·	·
O=C1N/C(=N/N=Cc2ccc(F)cc2)SC1c1ccccc1 (stereo not drawn)	·	·	–	·	·	·	·
COc1ccc(N2C(=O)/C(=C/c3cccnc3)NC2=S)cc1	–	–	·	–	–	–	·
Cc1ccccc1N(CC(=O)NN=Cc1ccc(Cl)cc1)C(=O)c1ccccc1	·	·	–	·	·	·	·
CCN1/C(=C/C=C/C=C/C=C/c2sc3ccccc3[n+]2CC)Sc2ccccc21	–	–	54	–	–	–	69
CCCCCc1ccc(OCCCC[n+]2ccc(C)cc2)c(CCCCC)c1	–	–	29	–	–	–	–
SMILES	CRFBP-R2 block	Cardio protect	UCH37 inh	CRFR2-BP ag	MIN6 prolif-1	iPSC survival up	UCH37 confirm	others
Cc1cc(C)c[n+](C2=C([O-])c3ccccc3C(=O)/C2=N\S(=O)(=O)c2cccs2)c1	–	–	27	–	–	–	–
CC1(c2ccccc2Cl)NC(=O)N(CC(=O)NCCC2=CCCCC2)C1=O (stereo not drawn)	–	–	34	–	–	–	56
Cc1ccc(NC2=CC(=O)C(=O)c3ccccc32)c(C)c1	–	–	36	–	–	–	–
Nc1nonc1-n1nnc(C(=O)NN=Cc2cccs2)c1-c1ccc2c(c1)OCO2	·	·	–	·	·	·	·
Cn1c(SC(C(=O)Nc2ccc(F)cc2)c2ccccc2)nc2ccccc21 (stereo not drawn)	–	–	45	–	–	–	–
CC1=C(C(=O)OCc2ccccc2)C(c2ccccc2Cl)NC(=O)N1CCCC(=O)O (stereo not drawn)	–	–	41	–	–	–	–
S=c1[nH]nc(-c2ccc3ccccc3n2)n1Cc1ccccc1	–	–	–	–	8.6	–	·	MIN6 prolif-2=–
Cn1c2c(c(=O)n(C)c1=O)C(C(F)(F)F)(C(F)(F)F)N=C(c1ccccc1Cl)N2	–	–	–	–	–	–	·
NC1=C(Br)C(=O)c2ccccc2C1=O	–	–	34	–	–	–	–
CCOc1ccc(C=NNc2ccc(S(=O)(=O)Nc3ccccc3C(=O)O)cc2[N+](=O)[O-])cc1OC	–	–	44	–	–	–	75
COc1ccc(C=NNC(=O)C(C)Sc2ccccn2)cc1[N+](=O)[O-] (stereo not drawn)	·	·	–	·	·	·	·
COc1ccc(CCNC(=O)/C=C/c2ccco2)cc1OC	–	–	–	–	–	–	·
Clc1ccc(C2=NNC(=NCC3CCCO3)SC2)cc1 (stereo not drawn)	–	–	51	–	–	–	–
O=S(=O)(NCCC1=CCCCC1)c1cccc(S(=O)(=O)N2CCOCC2)c1	–	–	58	–	–	–	59
C/C(N)=C(/C#N)C(=O)CSc1nnc(Nc2ccccc2C)s1	–	–	–	–	–	–	·
O=C(COC(=O)c1ccc([N+](=O)[O-])s1)Nc1ccccc1	–	–	60	–	–	–	–
C=CCN1C(=O)CSC1=NN=Cc1cccc([N+](=O)[O-])c1	·	·	–	·	·	·	·
CCOC(=O)C(=CNc1ccccc1N1CCOCC1)C(=O)OCC	–	–	–	–	6.0	–	·	MIN6 prolif-2=–
Cc1ccsc1C=NNC(=O)C(O)c1ccccc1 (stereo not drawn)	·	·	–	·	·	·	·
CCC(=NNC(=O)c1ccc(Br)o1)c1ccc(Cl)cc1	·	·	–	·	·	·	·
COCCNC(=S)NN=C(C)c1ccc(OC(F)F)cc1	·	·	–	·	·	·	·
Cn1c(=S)n(N=Cc2cccs2)c2ccccc21	·	·	–	·	·	·	·
COc1cc([N+](=O)[O-])ccc1-c1ccc(/C=N\n2cnnc2)o1	–	–	·	–	–	–	·
CC(=NNC(N)=O)c1ccc(Cl)cc1	·	·	–	·	·	·	·
CC(C)(C)OC(=O)NCc1ccc(NC(=O)c2nc[nH]c2C(=O)Nc2cc(Br)ccc2F)cc1	·	–	·	·	·	–	·
SMILES	CRFBP-R2 block	Cardio protect	UCH37 inh	CRFR2-BP ag	MIN6 prolif-1	iPSC survival up	UCH37 confirm	others
O=C(CCc1nc2ccccc2c(=O)[nH]1)NNC(=O)COc1ccc(Br)cc1	–	–	–	–	–	–	·
COc1cc(C2C(C(=O)c3ccc(C)o3)=C(O)C(=O)N2c2cc(C)on2)ccc1O (stereo not drawn)	–	–	46	–	–	–	–
O=C(COC(=O)c1ccc([N+](=O)[O-])s1)Nc1cccc(S(=O)(=O)NC2=NCCCCC2)c1	68	–	62	–	–	–	–
CCOc1ccc(C2/C(=C(\O)c3cccc(OC)c3)C(=O)C(=O)N2c2cc(C)on2)cc1OC (stereo not drawn)	–	–	49	–	–	–	–
CCOC(=O)/C=C(\C)Sc1cc(O)c2ccccc2c1O	–	–	81	–	·	–	82
O=C(CSc1ccccc1)NC1CC1	–	–	·	–	·	–	·
CCN1/C(=C/c2ccc3cc(C)ccc3[n+]2CC)Sc2ccccc21	–	–	36	155	–	–	–

Screening data as filed in PubChem.
